According to ChEMBL document CHEMBL5661979, “Pharmacological inhibition of BMK1 suppresses tumor growth through promyelocytic leukemia protein” (Cancer Cell, 2010):

Experiments:
[1] = molecular target: Interleukin-1 receptor-associated kinase 1 (Homo sapiens, UniProt P51617); test: Inhibition of IRAK1 in human HeLa cells lysate pre incubated for 15 mins followed by ATP acyl phosphate probe addition and measured after 10 mins by LC-MS/MS analysis; assay type: subcellular
[2] = molecular target: Serine/threonine-protein kinase Nek1 (Homo sapiens, UniProt Q96PY6); test: Inhibition of NEK1 in human HeLa cells lysate pre incubated for 15 mins followed by ATP acyl phosphate probe addition and measured after 10 mins by LC-MS/MS analysis; assay type: subcellular
Chain of Serine/threonine-protein kinase Nek1 (Q96PY6 whole entry): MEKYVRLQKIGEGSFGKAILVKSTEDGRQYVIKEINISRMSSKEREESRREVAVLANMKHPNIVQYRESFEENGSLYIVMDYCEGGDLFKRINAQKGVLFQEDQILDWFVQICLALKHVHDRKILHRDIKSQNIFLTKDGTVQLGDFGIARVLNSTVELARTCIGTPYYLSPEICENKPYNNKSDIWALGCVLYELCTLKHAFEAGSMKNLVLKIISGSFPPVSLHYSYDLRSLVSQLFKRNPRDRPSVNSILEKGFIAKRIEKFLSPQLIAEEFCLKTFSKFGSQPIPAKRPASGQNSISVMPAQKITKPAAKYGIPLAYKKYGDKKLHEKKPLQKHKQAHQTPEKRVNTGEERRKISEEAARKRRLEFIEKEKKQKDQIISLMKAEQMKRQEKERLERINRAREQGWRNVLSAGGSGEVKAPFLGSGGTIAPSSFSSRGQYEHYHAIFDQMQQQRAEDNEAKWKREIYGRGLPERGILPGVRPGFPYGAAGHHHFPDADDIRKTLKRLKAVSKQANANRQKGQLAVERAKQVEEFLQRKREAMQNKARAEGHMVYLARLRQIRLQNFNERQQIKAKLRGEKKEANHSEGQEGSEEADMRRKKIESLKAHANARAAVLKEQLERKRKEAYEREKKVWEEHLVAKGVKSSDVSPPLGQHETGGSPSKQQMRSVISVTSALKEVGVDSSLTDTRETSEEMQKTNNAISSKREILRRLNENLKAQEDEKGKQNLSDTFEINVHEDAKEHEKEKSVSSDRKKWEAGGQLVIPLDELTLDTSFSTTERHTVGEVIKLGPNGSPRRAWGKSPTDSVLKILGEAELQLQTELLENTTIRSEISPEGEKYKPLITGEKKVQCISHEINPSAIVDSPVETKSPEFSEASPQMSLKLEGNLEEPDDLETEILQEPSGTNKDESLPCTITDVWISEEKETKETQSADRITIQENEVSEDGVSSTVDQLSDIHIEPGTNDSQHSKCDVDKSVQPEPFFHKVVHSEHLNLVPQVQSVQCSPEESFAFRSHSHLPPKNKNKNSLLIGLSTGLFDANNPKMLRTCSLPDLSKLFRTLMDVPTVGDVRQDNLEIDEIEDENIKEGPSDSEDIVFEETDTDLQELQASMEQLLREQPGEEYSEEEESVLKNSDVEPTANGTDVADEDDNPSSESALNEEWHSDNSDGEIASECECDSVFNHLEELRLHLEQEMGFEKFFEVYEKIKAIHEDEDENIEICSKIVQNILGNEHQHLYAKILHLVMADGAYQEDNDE

[3] = molecular target: 5'-AMP-activated protein kinase catalytic subunit alpha-2 (Homo sapiens, UniProt P54646); test: Inhibition of AMPKalpha2 in human HeLa cells lysate pre incubated for 15 mins followed by ADP acyl phosphate probe addition and measured after 10 mins by LC-MS/MS analysis; assay type: subcellular
Chain of 5'-AMP-activated protein kinase catalytic subunit alpha-2 (P54646 whole entry, the tested form may be a part): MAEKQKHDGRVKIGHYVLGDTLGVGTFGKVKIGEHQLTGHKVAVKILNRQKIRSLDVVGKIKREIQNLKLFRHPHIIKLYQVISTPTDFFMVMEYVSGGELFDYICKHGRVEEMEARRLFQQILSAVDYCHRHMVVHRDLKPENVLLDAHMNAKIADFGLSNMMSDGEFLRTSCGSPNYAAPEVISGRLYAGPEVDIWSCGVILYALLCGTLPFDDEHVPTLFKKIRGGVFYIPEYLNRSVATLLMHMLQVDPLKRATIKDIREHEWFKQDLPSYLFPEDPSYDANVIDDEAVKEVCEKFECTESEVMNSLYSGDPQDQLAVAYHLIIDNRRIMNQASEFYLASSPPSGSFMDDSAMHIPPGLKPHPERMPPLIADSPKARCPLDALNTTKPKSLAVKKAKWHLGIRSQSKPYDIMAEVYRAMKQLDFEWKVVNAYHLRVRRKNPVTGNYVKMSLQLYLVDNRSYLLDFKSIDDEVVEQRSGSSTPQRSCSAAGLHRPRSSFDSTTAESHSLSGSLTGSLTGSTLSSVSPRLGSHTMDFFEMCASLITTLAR
Summary of the method: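 HeLa cell lysates (5 mg/mL total protein) were preincubated with inhibitor at 0, 0.8, 2, 10 or 50 μM for 15 min. ATP or ADP acylphosphate probe was then added (5 μM final) for 10 min, and reactions were stopped with urea. Up to four fragment ions per kinase probe-peptide were quantified by targeted MS. % inhibition was taken relative to untreated lysate. Run in duplicate.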

[4] = molecular target: Serine/threonine-protein kinase Chk2 (Homo sapiens, UniProt O96017); test: Inhibition of CHK2 in human HeLa cells lysate pre incubated for 15 mins followed by ADP acyl phosphate probe addition and measured after 10 mins by LC-MS/MS analysis; assay type: subcellular
Chain of Serine/threonine-protein kinase Chk2 (O96017 whole entry): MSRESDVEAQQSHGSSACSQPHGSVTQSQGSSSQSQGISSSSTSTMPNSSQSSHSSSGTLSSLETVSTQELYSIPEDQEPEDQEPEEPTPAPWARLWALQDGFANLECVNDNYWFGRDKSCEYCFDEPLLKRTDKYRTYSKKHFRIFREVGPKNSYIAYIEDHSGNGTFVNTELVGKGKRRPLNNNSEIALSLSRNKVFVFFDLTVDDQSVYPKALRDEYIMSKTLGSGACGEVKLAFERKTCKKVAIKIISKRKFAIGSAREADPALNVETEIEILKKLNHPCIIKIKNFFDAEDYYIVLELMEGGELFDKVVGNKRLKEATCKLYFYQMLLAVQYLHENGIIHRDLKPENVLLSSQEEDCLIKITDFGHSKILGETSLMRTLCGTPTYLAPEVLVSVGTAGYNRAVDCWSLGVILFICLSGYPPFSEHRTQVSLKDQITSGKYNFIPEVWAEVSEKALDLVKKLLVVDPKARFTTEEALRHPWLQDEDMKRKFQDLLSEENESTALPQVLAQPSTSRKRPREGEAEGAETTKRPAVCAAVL

[5] = Inhibition of MAP3K2/MAP3K3 in human HeLa cells lysate pre incubated for 15 mins followed by ADP acyl phosphate probe addition and measured after 10 mins by LC-MS/MS analysis; assay type: subcellular
[6] = molecular target: Mitogen-activated protein kinase kinase kinase 1 (Homo sapiens, UniProt Q13233); test: Inhibition of MAP3K1 in human HeLa cells lysate at 50 uM pre incubated for 15 mins followed by ADP acyl phosphate probe addition and measured after 10 mins by LC-MS/MS analysis relative to control; assay type: subcellular; details: time 25.0 min
[7] = Inhibition of PCTAIRE2/ICK in human HeLa cells lysate at 50 uM pre incubated for 15 mins followed by ADP acyl phosphate probe addition and measured after 10 mins by LC-MS/MS analysis relative to control; details: 25 min, condition cancer
[8] = molecular target: T1, Interleukin-1 receptor-associated kinase 4 (Homo sapiens) (UniProt Q9NWZ3); test: Inhibition of IRAK4 in human HeLa cells lysate at 2 uM pre incubated for 15 mins followed by ADP acyl phosphate probe addition and measured after 10 mins by LC-MS/MS analysis relative to control; assay type: subcellular; details: time 25.0 min
T1 sequence (whole entry): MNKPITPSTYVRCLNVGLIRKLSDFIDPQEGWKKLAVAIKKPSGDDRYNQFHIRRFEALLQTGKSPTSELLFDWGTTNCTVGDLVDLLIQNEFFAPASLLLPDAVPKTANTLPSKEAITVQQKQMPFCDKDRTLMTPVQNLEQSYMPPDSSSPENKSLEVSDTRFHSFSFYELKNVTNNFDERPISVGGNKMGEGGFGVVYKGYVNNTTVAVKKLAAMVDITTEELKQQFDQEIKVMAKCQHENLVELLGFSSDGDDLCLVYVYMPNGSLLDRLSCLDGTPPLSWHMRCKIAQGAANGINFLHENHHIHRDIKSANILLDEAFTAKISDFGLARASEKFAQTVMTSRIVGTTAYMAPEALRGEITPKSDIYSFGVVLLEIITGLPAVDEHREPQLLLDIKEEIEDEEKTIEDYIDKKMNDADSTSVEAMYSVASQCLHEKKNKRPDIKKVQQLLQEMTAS

[9] = molecular target: T2, Aurora kinase A (Homo sapiens) (UniProt O14965); test: Inhibition of AurA in human HeLa cells lysate at 50 uM pre incubated for 15 mins followed by ATP acyl phosphate probe addition and measured after 10 mins by LC-MS/MS analysis relative to control; assay type: subcellular; details: time 25.0 min
T2 sequence (whole entry): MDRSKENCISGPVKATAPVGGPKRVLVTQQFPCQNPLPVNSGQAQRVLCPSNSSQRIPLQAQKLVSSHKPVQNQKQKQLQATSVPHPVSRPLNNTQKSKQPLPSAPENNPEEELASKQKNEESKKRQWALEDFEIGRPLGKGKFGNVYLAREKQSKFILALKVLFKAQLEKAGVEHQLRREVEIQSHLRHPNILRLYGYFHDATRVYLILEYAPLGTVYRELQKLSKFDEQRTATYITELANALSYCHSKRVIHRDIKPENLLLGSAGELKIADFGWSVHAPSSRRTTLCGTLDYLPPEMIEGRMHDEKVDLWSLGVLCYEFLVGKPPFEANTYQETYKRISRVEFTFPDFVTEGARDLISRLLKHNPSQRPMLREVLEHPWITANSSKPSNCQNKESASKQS
Summary of the method: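 KiNativ-type profiling in HeLa lysate (5 mg/mL total protein). Lysate preincubated 15 min with inhibitor at 50, 10, 2, 0.8 or 0 μM, then ATP or ADP acylphosphate probe added (5 μM final) for 10 min. Reaction stopped with urea and analysed by targeted MS, using up to four fragment ions per kinase peptide-probe conjugate. % inhibition calculated against untreated lysate. Duplicate reactions.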

[10] = molecular target: Mitogen-activated protein kinase kinase kinase 5 (Homo sapiens) (UniProt Q99683); test: Inhibition of MAP3K5 in human HeLa cells lysate at 10 uM pre incubated for 15 mins followed by ATP acyl phosphate probe addition and measured after 10 mins by LC-MS/MS analysis relative to control; assay type: subcellular; details: time 25.0 min
Chain of Mitogen-activated protein kinase kinase kinase 5 (Homo sapiens) (Q99683 whole entry): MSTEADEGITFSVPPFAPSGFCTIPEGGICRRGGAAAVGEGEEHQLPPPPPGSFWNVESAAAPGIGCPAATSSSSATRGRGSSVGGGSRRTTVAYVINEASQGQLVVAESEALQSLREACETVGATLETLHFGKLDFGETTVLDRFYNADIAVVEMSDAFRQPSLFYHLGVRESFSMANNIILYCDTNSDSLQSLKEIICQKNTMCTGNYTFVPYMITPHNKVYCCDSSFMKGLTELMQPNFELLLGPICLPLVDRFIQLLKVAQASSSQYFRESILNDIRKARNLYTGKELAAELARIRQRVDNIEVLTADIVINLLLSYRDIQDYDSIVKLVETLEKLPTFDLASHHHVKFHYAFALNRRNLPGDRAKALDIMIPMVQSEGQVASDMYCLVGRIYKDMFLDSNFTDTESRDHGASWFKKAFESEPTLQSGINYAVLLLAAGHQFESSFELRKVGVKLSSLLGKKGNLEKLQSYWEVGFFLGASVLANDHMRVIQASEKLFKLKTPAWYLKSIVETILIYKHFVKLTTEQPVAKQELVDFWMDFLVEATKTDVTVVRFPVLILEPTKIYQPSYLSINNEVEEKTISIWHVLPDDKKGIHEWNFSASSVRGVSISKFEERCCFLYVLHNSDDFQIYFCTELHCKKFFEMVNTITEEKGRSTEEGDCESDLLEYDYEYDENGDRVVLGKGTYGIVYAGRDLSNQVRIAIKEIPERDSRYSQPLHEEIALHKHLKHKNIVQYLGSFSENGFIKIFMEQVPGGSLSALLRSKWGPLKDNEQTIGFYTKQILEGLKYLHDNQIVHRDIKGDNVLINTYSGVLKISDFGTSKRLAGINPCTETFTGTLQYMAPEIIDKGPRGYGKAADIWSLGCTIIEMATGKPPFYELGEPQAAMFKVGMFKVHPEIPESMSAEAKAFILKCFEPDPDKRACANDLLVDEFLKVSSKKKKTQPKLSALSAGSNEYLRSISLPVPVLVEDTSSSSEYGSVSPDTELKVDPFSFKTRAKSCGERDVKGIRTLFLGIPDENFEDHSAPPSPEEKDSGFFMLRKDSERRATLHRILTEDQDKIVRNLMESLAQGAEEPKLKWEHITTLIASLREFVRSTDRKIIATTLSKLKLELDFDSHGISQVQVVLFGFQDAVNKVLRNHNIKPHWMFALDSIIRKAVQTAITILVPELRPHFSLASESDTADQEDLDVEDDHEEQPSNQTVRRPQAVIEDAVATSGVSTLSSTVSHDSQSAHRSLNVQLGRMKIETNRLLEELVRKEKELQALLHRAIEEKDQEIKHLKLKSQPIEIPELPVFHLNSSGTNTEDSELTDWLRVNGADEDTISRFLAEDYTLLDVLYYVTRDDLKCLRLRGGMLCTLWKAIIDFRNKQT

[11] = molecular target: T3, Mitogen-activated protein kinase kinase kinase 7 (Homo sapiens) (UniProt O43318); test: Inhibition of TAK1 in human HeLa cells lysate at 2 uM pre incubated for 15 mins followed by ATP acyl phosphate probe addition and measured after 10 mins by LC-MS/MS analysis relative to control; assay type: subcellular; details: time 25.0 min
T3 sequence (whole entry): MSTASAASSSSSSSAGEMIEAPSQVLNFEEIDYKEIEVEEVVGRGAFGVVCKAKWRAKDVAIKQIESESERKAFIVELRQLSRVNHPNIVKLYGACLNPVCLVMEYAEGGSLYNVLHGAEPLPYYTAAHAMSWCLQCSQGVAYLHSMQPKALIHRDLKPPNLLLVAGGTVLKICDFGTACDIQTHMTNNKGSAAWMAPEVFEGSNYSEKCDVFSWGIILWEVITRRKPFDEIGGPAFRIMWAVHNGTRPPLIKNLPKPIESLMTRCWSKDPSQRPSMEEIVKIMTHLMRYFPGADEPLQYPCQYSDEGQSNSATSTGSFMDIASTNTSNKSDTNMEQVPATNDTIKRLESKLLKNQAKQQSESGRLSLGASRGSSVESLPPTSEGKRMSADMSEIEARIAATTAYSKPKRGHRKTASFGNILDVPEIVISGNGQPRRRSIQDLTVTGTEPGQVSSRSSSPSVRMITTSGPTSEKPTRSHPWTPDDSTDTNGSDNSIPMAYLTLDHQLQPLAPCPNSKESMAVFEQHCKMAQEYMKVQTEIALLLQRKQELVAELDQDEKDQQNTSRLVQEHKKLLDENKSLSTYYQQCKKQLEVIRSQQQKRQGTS

[12] = molecular target: Mitogen-activated protein kinase 14 (Homo sapiens, UniProt Q16539); test: Inhibition of P38alpha interaction site in human HeLa cells lysate at 2 uM pre incubated for 15 mins followed by ATP acyl phosphate probe addition and measured after 10 mins by LC-MS/MS analysis relative to control; assay type: subcellular; details: time 25.0 min
Chain of Mitogen-activated protein kinase 14 (Q16539 whole entry): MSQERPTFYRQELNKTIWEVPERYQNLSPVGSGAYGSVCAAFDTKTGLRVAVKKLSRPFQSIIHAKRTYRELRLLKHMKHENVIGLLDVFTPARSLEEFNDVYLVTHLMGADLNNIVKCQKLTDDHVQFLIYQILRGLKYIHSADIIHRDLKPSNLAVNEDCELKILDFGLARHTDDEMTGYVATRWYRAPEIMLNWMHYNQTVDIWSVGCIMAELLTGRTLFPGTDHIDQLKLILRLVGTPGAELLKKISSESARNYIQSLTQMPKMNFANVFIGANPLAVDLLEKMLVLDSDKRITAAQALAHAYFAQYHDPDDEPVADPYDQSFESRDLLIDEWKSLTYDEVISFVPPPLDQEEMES

Chain of Interleukin-1 receptor-associated kinase 1 (P51617 whole entry): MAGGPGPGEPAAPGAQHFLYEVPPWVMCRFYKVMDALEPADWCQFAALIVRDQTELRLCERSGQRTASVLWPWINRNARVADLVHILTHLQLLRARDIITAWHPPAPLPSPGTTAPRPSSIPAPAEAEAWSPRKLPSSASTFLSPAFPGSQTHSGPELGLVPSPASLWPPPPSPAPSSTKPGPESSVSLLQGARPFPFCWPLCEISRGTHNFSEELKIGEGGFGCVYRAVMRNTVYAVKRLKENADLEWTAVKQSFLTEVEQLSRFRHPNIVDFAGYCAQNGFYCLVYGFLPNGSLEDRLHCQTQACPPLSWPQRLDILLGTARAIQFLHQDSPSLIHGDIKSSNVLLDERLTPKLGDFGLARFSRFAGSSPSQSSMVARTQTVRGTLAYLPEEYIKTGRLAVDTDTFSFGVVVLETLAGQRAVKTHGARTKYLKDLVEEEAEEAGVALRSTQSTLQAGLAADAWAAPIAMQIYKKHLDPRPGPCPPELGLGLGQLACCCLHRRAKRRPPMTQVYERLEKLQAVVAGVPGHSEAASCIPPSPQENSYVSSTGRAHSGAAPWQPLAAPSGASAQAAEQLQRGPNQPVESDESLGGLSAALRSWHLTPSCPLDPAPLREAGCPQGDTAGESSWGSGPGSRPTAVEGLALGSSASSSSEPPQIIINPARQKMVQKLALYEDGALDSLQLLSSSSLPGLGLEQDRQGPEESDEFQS

CCOc1cc(N2CCC(O)CC2)ccc1Nc1ncc2c(n1)N(C)c1ccccc1C(=O)N2C
IC50 [1]: > 50 µM | IC50 [2]: > 50 µM | IC50 [3]: > 50 µM | IC50 [4]: > 50 µM | IC50 [5]: > 50 µM | inhibition [6]: 14.1% | inhibition at 50 µM [7]: 4.1% | inhibition [8]: 12.7% | inhibition [9]: 13.1% | inhibition [10]: 12.5% | inhibition [11]: -4.8% | inhibition [12]: -9.5%
